Source: ChEMBL document CHEMBL4038319, “Development of a Potent Inhibitor of the Plasmodium Proteasome with Reduced Mammalian Toxicity” (J Med Chem, 2017)
pIC50, pKi: −log10 of the molar value.

Legend:
HepG2 = assay: Cytotoxicity against human HepG2 cells harboring A16-CD81EGFP assessed as cell viability after 48 hrs by bioluminescence assay; type: cell-based; details: HepG2, 48 h
Outline: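 HepG2-A16-CD81EGFP cells, 3 × 10^3 per well, seeded 24 h ahead in DMEM with 5% FBS. Viability read by bioluminescence after 48 h and fitted by four-parameter regression; puromycin control.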

Plasmodium falciparum [1] = assay: Antimalarial activity against asexual blood stage Plasmodium falciparum Dd2 infected in human erythrocytes after 72 hrs by SYBR green 1 dye based fluorescence assay; type: functional, cell-based; details: Dd2, 72 h
[2] = target: T1, constitutive 20S proteasome beta5 subunit (Proteasome Macropain subunit MB1) (Homo sapiens, UniProt P28074); assay: Inhibition of human constitutive 20S proteasome beta5 subunit using suc-LLVY-AMC as substrate at 50 nM after 60 to 120 mins by fluorescence assay relative to control; details: probe suc-LLVY-AMC
T1 sequence (P28074 whole entry): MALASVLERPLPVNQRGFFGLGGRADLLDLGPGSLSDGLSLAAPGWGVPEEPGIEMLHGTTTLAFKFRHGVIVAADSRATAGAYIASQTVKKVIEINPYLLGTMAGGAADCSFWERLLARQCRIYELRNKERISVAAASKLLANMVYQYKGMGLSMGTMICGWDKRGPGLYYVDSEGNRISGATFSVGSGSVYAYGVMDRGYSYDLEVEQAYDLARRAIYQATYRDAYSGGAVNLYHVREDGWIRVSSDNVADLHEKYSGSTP
Outline: (§1)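 Pf20S enriched from asynchronous parasite lysate by two-step chromatography; human constitutive 20S from a commercial source. Enzymes at 0.29 nM with 25 μM Suc-LLE-AMC, Suc-LRR-AMC or Suc-LLVY-AMC in 20 mM Tris pH 7.5, 0.02% SDS. Inhibitor and substrate added together; AMC release rate (Ex 340/Em 465) taken from 60–120 min against DMSO.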

Plasmodium falciparum [3] = assay: Inhibition of schizont stage Plasmodium falciparum 20S proteasome beta5 subunit using suc-LLVY-AMC as substrate at 50 nM after 60 to 120 mins by fluorescence assay relative to control; outline: as §1
Plasmodium falciparum [4] = assay: Inhibition of early trophozoite stage Plasmodium falciparum 20S proteasome beta5 subunit using suc-LLVY-AMC as substrate at 95 nM after 4 hrs by fluorescence assay relative to control
Outline: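 Sorbitol-synchronized early trophozoites at 5% parasitemia exposed to 95 nM inhibitor for 4 h, then washed and lysed. 15 μg total protein assayed with 25 μM Suc-LLVY-AMC in Tris pH 7.5/0.02% SDS buffer; AMC release compared against DMSO-treated cells.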

[5] = target: T2, Proteasome Macropain subunit MB1 (Homo sapiens, UniProt P28074); assay: Irreversible inhibition of human 20S proteasome beta5 subunit using suc-LLVY-AMC as substrate after 4 hrs at 30 mins time interval by fluorescence assay
T2 sequence (P28074 whole entry): T1 sequence (P28074 whole entry)

[6] = target: T3, 20S proteasome beta5 subunit (Proteasome Macropain subunit MB1) (Homo sapiens, UniProt P28074); assay: Inhibition of human 20S proteasome beta5 subunit using suc-LLVY-AMC as substrate at 150 nM after 60 to 120 mins by fluorescence assay relative to control; details: probe suc-LLVY-AMC; outline: as §1
T3 sequence (P28074 whole entry): T1 sequence (P28074 whole entry)

Plasmodium falciparum [7] = assay: Inhibition of schizont stage Plasmodium falciparum 20S proteasome beta1 subunit using z-LLE-AMC as substrate at 150 nM after 60 to 120 mins by fluorescence assay relative to control
Plasmodium falciparum [8] = assay: Inhibition of schizont stage Plasmodium falciparum 20S proteasome beta2 subunit using z-LRR-AMC as substrate at 150 nM after 60 to 120 mins by fluorescence assay relative to control
Plasmodium falciparum [9] = assay: Inhibition of schizont stage Plasmodium falciparum 20S proteasome beta5 using suc-LLVY-AMC as substrate at 150 nM after 60 to 120 mins by fluorescence assay relative to control
Plasmodium falciparum [10] = assay: Growth inhibition of Plasmodium falciparum Dd2 infected in human erythrocytes at 0.5 to 1 nM after 72 hrs by SYBR green 1 dye based fluorescence assay relative to control; type: cell-based; details: Dd2, 72 h, read-out: GI
Plasmodium falciparum [11] = assay: Antimalarial activity against stage V gametocytes of Plasmodium falciparum NF54 infected in human erythrocytes after 72 hrs by mitotracker red based […] assay; type: functional, cell-based; details: NF54, 72 h
Plasmodium falciparum [12] = assay: Inhibition of schizont stage Plasmodium falciparum 20S proteasome beta1 subunit using z-LLE-AMC as substrate at 450 nM after 60 to 120 mins by fluorescence assay relative to control
Plasmodium falciparum [13] = assay: Inhibition of schizont stage Plasmodium falciparum 20S proteasome beta2 subunit using z-LRR-AMC as substrate at 450 nM after 60 to 120 mins by fluorescence assay relative to control
Plasmodium falciparum [14] = assay: Inhibition of schizont stage Plasmodium falciparum 20S proteasome using suc-LLVY-AMC as substrate at 450 nM after 60 to 120 mins relative to control

Structure (SMILES)	pIC50 (HepG2)	pIC50 (Plasmodium falciparum [1])	inhibition (Plasmodium falciparum [3])	inhibition (Plasmodium falciparum [4])	further results
CCCCCC(=O)N[C@@H](Cc1ccccc1)C(=O)N[C@@H](CCCC)C(=O)N[C@@H](Cc1ccccc1)C(=O)[C@@]1(C)CO1	7.51	8.17	–	–	–
CCCCCC(=O)NC(Cc1ccc(NC(=O)OC(C)(C)C)cc1)C(=O)N[C@@H](Cc1ccc(NC(=O)OC(C)(C)C)cc1)C(=O)N[C@@H](CC(C)C)C(=O)[C@@]1(C)CO1 (single isomer, unassigned)	6.93	7.87	–	–	–
CCCCCC(=O)N[C@@H](Cc1c[nH]c2ccccc12)C(=O)N[C@@H](CCCC)C(=O)N[C@@H](Cc1ccccc1)C(=O)[C@@]1(C)CO1	8.19	8.01	–	–	–
CCCCCC(=O)N[C@H](Cc1c[nH]c2ccccc12)C(=O)N[C@@H](CCCC)C(=O)N[C@@H](CC(C)C)C(=O)[C@@]1(C)CO1	6.04	8.53	10 to 47%	40 to 60%	inhibition at 0.05 µM [2]: ≤ 10%
CCCCCC(=O)N[C@@H](Cc1ccccc1)C(=O)N[C@@H](CCCC)C(=O)N[C@@H](CC(C)C)C(=O)[C@@]1(C)CO1	7.64	8.39	–	–	–
CCCCCC(=O)N[C@@H](Cc1c[nH]c2ccccc12)C(=O)N[C@@H](CCCC)C(=O)N[C@@H](CC(C)C)C(=O)[C@@]1(C)CO1	–	8.51	–	–	–
CCCCCC(=O)N[C@@H](Cc1c[nH]c2ccccc12)C(=O)N[C@@H](Cc1c[nH]c2ccccc12)C(=O)N[C@@H](Cc1ccccc1)C(=O)[C@@]1(C)CO1	6.46	8.03	10 to 47%	40 to 60%	–
CCCCCC(=O)N[C@@H](Cc1ccc(NC(=O)OC(C)(C)C)cc1)C(=O)N[C@@H](CCCC)C(=O)N[C@@H](CC(C)C)C(=O)[C@@]1(C)CO1	7.10	8.26	–	–	–
CCCCCC(=O)N[C@@H](Cc1ccncc1)C(=O)N[C@@H](CCCC)C(=O)N[C@@H](CC(C)C)C(=O)[C@@]1(C)CO1	> 9.55	8.48	–	–	–
CCCCCC(=O)N[C@H](C(=O)N[C@@H](CCCC)C(=O)N[C@@H](CC(C)C)C(=O)[C@@]1(C)CO1)C(C)C	6.87	8.39	10 to 47%	40 to 60%	inhibition at 0.05 µM [2]: 89%; pKi [5]: 5.43
CCCCCC(=O)N[C@H](Cc1ccncc1)C(=O)N[C@@H](CCCC)C(=O)N[C@@H](CC(C)C)C(=O)[C@@]1(C)CO1	> 9.55	7.66	–	–	–
CCCCCC(=O)N[C@H](C(=O)N[C@@H](CCS(C)(=O)=O)C(=O)N[C@@H](CC(C)C)C(=O)[C@@]1(C)CO1)C(C)C	–	–	10 to 47%	40 to 60%	inhibition at 0.15 µM [6]: 98%; inhibition (Plasmodium falciparum [7]): 16%; inhibition (Plasmodium falciparum [8]): 29%; inhibition (Plasmodium falciparum [9]): 45%; inhibition at 0.05 µM [2]: 97%; pKi [5]: 6.43; inhibition at up to 0.001 µM (Plasmodium falciparum [10]): < 10%
CCCCCC(=O)N[C@@H](Cc1c[nH]c2ccccc12)C(=O)N[C@@H](Cc1c[nH]c2ccccc12)C(=O)N[C@@H](CC(C)C)C(=O)[C@@]1(C)CO1	7.93	8.43	–	–	–
CCCCCC(=O)N[C@H](Cc1ccc(N)cc1)C(=O)N[C@@H](Cc1ccc(N)cc1)C(=O)N[C@@H](CC(C)C)C(=O)[C@@]1(C)CO1	9.04	7.22	–	–	–
CCCCCC(=O)N[C@@H](Cc1ccc(NC(=O)OC(C)(C)C)cc1)C(=O)N[C@@H](CCCC)C(=O)N[C@@H](Cc1ccccc1)C(=O)[C@@]1(C)CO1	6.32	8.26	10 to 47%	40 to 60%	–
CCCCCC(=O)N[C@@H](C(=O)N[C@@H](CCCC)C(=O)N[C@@H](CC(C)C)C(=O)[C@@]1(C)CO1)C(C)C	5.91	8.49	10 to 47%	40 to 60%	pIC50 (Plasmodium falciparum [11]): 6.89; inhibition at 0.05 µM [2]: ≤ 10%; inhibition (Plasmodium falciparum [12]): 6%; inhibition (Plasmodium falciparum [13]): 9%; inhibition (Plasmodium falciparum [14]): 45%; pKi [5]: 4.41; inhibition at up to 0.001 µM (Plasmodium falciparum [10]): < 10%
CCCCCC(=O)N[C@@H](Cc1ccc(N)cc1)C(=O)N[C@@H](CCCC)C(=O)N[C@@H](CC(C)C)C(=O)[C@@]1(C)CO1	8.20	8.22	–	–	–
CCCCCC(=O)NC(Cc1ccc(NC(=O)OC(C)(C)C)cc1)C(=O)N[C@@H](Cc1ccc(NC(=O)OC(C)(C)C)cc1)C(=O)N[C@@H](Cc1ccccc1)C(=O)[C@@]1(C)CO1 (single isomer, unassigned)	7.34	7.91	–	–	–
CCCCCC(=O)N[C@@H](Cc1ccc(N)cc1)C(=O)N[C@@H](CCCC)C(=O)N[C@@H](Cc1ccccc1)C(=O)[C@@]1(C)CO1	5.47	7.09	10 to 47%	40 to 60%	–
CCCCCC(=O)N[C@@H](Cc1ccncc1)C(=O)N[C@@H](CCCC)C(=O)N[C@@H](Cc1ccccc1)C(=O)[C@@]1(C)CO1	> 9.55	8.41	–	–	–
CCCCCC(=O)N[C@H](Cc1ccc(N)cc1)C(=O)N[C@@H](Cc1ccc(N)cc1)C(=O)N[C@@H](Cc1ccccc1)C(=O)[C@@]1(C)CO1	6.02	7.17	–	–	–
